Reference: ChEMBL document CHEMBL4480406, “Discovery of an SSTR2-Targeting Maytansinoid Conjugate (PEN-221) with Potent Activity in Vitro and in Vivo” (J Med Chem, 2019)
Where a SMILES comes first, the peptide text is derived from it. [ ]: non-standard residue; d: D form. The star is where a group is joined. Dolaproine = CO[C@@H]([C@@H]1CCCN1)[C@@H](C)C(=O)O; Dil = CC[C@H](C)[C@H](NC)[C@@H](CC(=O)O)OC; X1 = C[C@@H](N*)[C@@H](O)c1ccccc1; NMeV = CN[C@H](C(=O)O)C(C)C

Experiments:
NCI-H524 [1] = assay: Cytotoxicity in human NCI-H524 cells pre-incubated for 2 hrs followed by compound wash out and subsequently incubated for 70 hrs by Cell Titer Glo assay; assay type: functional, cell-based
Summary of the method: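 Cells were then spun, washed with fresh medium, resuspended and grown a further 70 h. Proliferation was read by CellTiter-Glo luminescence, and % inhibition calculated relative to vehicle. IC50 came from a four-parameter nonlinear fit.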

NCI-H524 [2] = assay: Cytotoxicity in human NCI-H524 cells pre-incubated for 2 hrs in presence of 100 uM octreotide followed by compound wash out and subsequently incubated for 70 hrs by Cell Titer Glo assay; assay type: functional, cell-based
Summary of the method: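 Octreotide receptor-blockade variant: NCI-H524 cells (5,000/well) were pretreated with octreotide acetate for 30 min, then given compound for 2 h in a ten-point three-fold series.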

[3] = molecular target: Somatostatin receptor type 2 (Homo sapiens, UniProt P30874); assay: Displacement of [125I]somatostatin from human SSTR2 expressed in CHO-K1 cell membranes after 240 mins
Summary of the method: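 Membranes from CHO-K1 cells stably expressing human SSTR2, prepared in modified HEPES pH 7.4. Nonspecific binding was defined with 1 µM somatostatin. Bound ligand was measured by filtration, 3 washes and counting. Six test concentrations were run, top 10 nM, in five-fold dilutions.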

[4] = Drug uptake in tumor of CrTac:NCr-Foxn1nu mouse xenografted with human NCI-H69 cells assessed as DM1 level at 1 mg/kg, iv measured after 24 hrs by LC-MS/MS analysis relative to DM1 alone; assay type: ADME, organism-based, Neoplasm; settings: in vivo
Summary of the method: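 NCI-H69 subcutaneous tumors of 250-600 mm3 in nude mice, groups of 3, dosed i.v. Free DM1 was given in 10% propylene glycol/WFI, conjugates in 10% propylene glycol/5 mM citrate pH 4. Tumors were excised at 24 h and homogenized 1:4 (w/v) in 0.1 M ammonium bicarbonate pH 8.0. Homogenate was reduced with TCEP in acetonitrile (15 min, 37 °C), capped with 0.2 M NEM (15 min, 37 °C), and DM1-NEM quantified by LC-MS/MS against standards in blank tumor homogenate. Values were normalized to DM1 dose.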

Somatostatin receptor type 2, sequence (P30874 whole entry): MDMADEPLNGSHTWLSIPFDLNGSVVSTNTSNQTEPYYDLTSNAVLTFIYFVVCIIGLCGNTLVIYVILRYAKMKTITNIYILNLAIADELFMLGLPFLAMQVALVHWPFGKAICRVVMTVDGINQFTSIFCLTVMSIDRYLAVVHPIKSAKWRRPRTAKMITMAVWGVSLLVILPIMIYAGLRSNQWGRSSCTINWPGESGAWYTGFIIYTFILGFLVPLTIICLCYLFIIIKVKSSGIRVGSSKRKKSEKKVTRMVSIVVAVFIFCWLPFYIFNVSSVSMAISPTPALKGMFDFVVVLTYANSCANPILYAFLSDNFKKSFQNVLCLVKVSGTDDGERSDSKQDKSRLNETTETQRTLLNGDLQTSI

Compound `CC[C@H](C)[C@@H]([C@@H](CC(=O)N1CCC[C@H]1[C@H](OC)[C@@H](C)C(=O)N[C@H](C)[C@@H](O)c1ccccc1)OC)N(C)C(=O)[C@@H](NC(=O)[C@H](C(C)C)N(C)C(=O)OCCSSC[C@H](NC(=O)[C@@H]1CSSC[C@H](NC(=O)[C@H](N)Cc2ccccc2)C(=O)N[C@@H](Cc2ccc(O)cc2)C(=O)N[C@H](Cc2c[nH]c3ccccc23)C(=O)N[C@@H](CCCCN)C(=O)N[C@@H]([C@@H](C)O)C(=O)N1)C(N)=O)C(C)C` has an IC50 (NCI-H524 [1]) of 1260 nM, an IC50 (NCI-H524 [2]) of 1430 nM and a Ki [3] of 0.18 nM.

`COc1cc2cc(c1Cl)N(C)C(=O)C[C@H](OC(=O)[C@H](C)N(C)C(=O)CCC(C)(C)SSC[C@H](NC(=O)[C@@H]1CSSC[C@H](NC(=O)[C@H](N)Cc3ccccc3)C(=O)N[C@@H](Cc3ccc(O)cc3)C(=O)N[C@H](Cc3c[nH]c4ccccc34)C(=O)N[C@@H](CCCCN)C(=O)N[C@@H]([C@@H](C)O)C(=O)N1)C(N)=O)[C@@]1(C)O[C@H]1[C@H](C)[C@@H]1C[C@@](O)(NC(=O)O1)[C@H](OC)/C=C/C=C(\C)C2` gave an IC50 (NCI-H524 [1]) of 27 nM, an IC50 (NCI-H524 [2]) of 581 nM and a Ki [3] of 0.075 nM.

Work on `COc1cc2cc(c1Cl)N(C)C(=O)C[C@H](OC(=O)[C@H](C)N(C)C(=O)CCSSCCCN[C@H](Cc1ccccc1)C(=O)N[C@H]1CSSC[C@@H](C(=O)N[C@H](CO)[C@@H](C)O)NC(=O)[C@H]([C@@H](C)O)NC(=O)[C@H](CCCCN)NC(=O)[C@@H](Cc3c[nH]c4ccccc34)NC(=O)[C@H](Cc3ccccc3)NC1=O)[C@@]1(C)O[C@H]1[C@H](C)[C@@H]1C[C@@](O)(NC(=O)O1)[C@H](OC)/C=C/C=C(\C)C2` yielded an IC50 (NCI-H524 [1]) of 30 nM, an IC50 (NCI-H524 [2]) of 221 nM and a Ki [3] of 0.12 nM. The Drug uptake [4] was “Active”.

Compound `COc1cc2cc(c1Cl)N(C)C(=O)C[C@H](OC(=O)[C@H](C)N(C)C(=O)CCSSC[C@H](NC(=O)[C@@H]1CSSC[C@H](NC(=O)[C@H](N)Cc3ccccc3)C(=O)N[C@@H](Cc3ccc(O)cc3)C(=O)N[C@H](Cc3c[nH]c4ccccc34)C(=O)N[C@@H](CCCCN)C(=O)N[C@@H]([C@@H](C)O)C(=O)N1)C(=O)O)[C@@]1(C)O[C@H]1[C@H](C)[C@@H]1C[C@@](O)(NC(=O)O1)[C@H](OC)/C=C/C=C(\C)C2` has an IC50 (NCI-H524 [1]) of 183 nM, an IC50 (NCI-H524 [2]) of 1600 nM and a Ki [3] of 0.013 nM.

Compound `COc1cc2cc(c1Cl)N(C)C(=O)C[C@H](OC(=O)[C@H](C)N(C)C(=O)CCSC1CC(=O)N(CC(=O)NC[C@H](NC(=O)[C@@H]3CSSC[C@H](NC(=O)[C@H](N)Cc4ccccc4)C(=O)N[C@@H](Cc4ccc(O)cc4)C(=O)N[C@H](Cc4c[nH]c5ccccc45)C(=O)N[C@@H](CCCCN)C(=O)N[C@@H]([C@@H](C)O)C(=O)N3)C(N)=O)C1=O)[C@@]1(C)O[C@H]1[C@H](C)[C@@H]1C[C@@](O)(NC(=O)O1)[C@H](OC)/C=C/C=C(\C)C2` (some centres not stated) has an IC50 (NCI-H524 [1]) of 91 nM, an IC50 (NCI-H524 [2]) of 2520 nM and a Ki [3] of 0.14 nM.

`CC[C@H](C)[C@@H]([C@@H](CC(=O)N1CCC[C@H]1[C@H](OC)[C@@H](C)C(=O)N[C@H](C)[C@@H](O)c1ccccc1)OC)N(C)C(=O)[C@@H](NC(=O)[C@@H](NC)C(C)C)C(C)C` (H-[NMeV]V[Dil][Dolaproine]-X1) showed an IC50 (NCI-H524 [1]) of 3.7 nM.

In the case of `COc1cc2cc(c1Cl)N(C)C(=O)C[C@H](OC(=O)[C@H](C)N(C)C(=O)CCSSCCOc1ccc(C[C@@H](N)C(=O)N[C@H]3CSSC[C@@H](C(=O)N[C@H](C(=O)O)[C@@H](C)O)NC(=O)[C@H]([C@@H](C)O)NC(=O)[C@H](CCCCN)NC(=O)[C@@H](Cc4c[nH]c5ccccc45)NC(=O)[C@H](Cc4ccc(O)cc4)NC3=O)cc1)[C@@]1(C)O[C@H]1[C@H](C)[C@@H]1C[C@@](O)(NC(=O)O1)[C@H](OC)/C=C/C=C(\C)C2`, the IC50 (NCI-H524 [1]) is reported as 15 nM, the IC50 (NCI-H524 [2]) is reported as 198 nM and the Ki [3] is reported as 0.015 nM. For the same compound, the Drug uptake [4] was “Active”.

With `COc1cc2cc(c1Cl)N(C)C(=O)C[C@H](OC(=O)[C@H](C)N(C)C(=O)CCSSCCC(=O)NCCCC[C@H]1C(=O)N[C@@H](Cc3ccc(O)cc3)C(=O)N[C@H](Cc3c[nH]c4ccccc34)C(=O)N[C@@H](CCCCN)C(=O)N[C@@H]([C@@H](C)O)C(=O)N[C@@H](Cc3ccccc3)C(=O)N1C)[C@@]1(C)O[C@H]1[C@H](C)[C@@H]1C[C@@](O)(NC(=O)O1)[C@H](OC)/C=C/C=C(\C)C2` the IC50 (NCI-H524 [1]) was 60 nM, the IC50 (NCI-H524 [2]) was 865 nM and the Ki [3] was 0.1 nM.

Work on `COc1cc2cc(c1Cl)N(C)C(=O)C[C@H](OC(=O)[C@H](C)N(C)C(=O)CCSC1CC(=O)N(CCCNC(=O)CNC(=O)[C@H](CC(C)C)NC(=O)[C@H](Cc3ccccc3)NC(=O)CNC(=O)CCCCCN3C(=O)CC(SCCCN[C@H](Cc4ccccc4)C(=O)N[C@H]4CSSC[C@@H](C(=O)N[C@H](CO)[C@@H](C)O)NC(=O)[C@H]([C@@H](C)O)NC(=O)[C@H](CCCCN)NC(=O)[C@@H](Cc5c[nH]c6ccccc56)NC(=O)[C@H](Cc5ccccc5)NC4=O)C3=O)C1=O)[C@@]1(C)O[C@H]1[C@H](C)[C@@H]1C[C@@](O)(NC(=O)O1)[C@H](OC)/C=C/C=C(\C)C2` (some centres not stated) yielded an IC50 (NCI-H524 [1]) of 75 nM, an IC50 (NCI-H524 [2]) of 202 nM and a Ki [3] of 0.14 nM.

For `COc1cc2cc(c1Cl)N(C)C(=O)C[C@H](OC(=O)[C@H](C)N(C)C(=O)CCSSCCNC(=O)[C@@H]1CSSC[C@H](NC(=O)[C@H](N)Cc3ccccc3)C(=O)N[C@@H](Cc3ccc(O)cc3)C(=O)N[C@H](Cc3c[nH]c4ccccc34)C(=O)N[C@@H](CCCCN)C(=O)N[C@@H]([C@@H](C)O)C(=O)N1)[C@@]1(C)O[C@H]1[C@H](C)[C@@H]1C[C@@](O)(NC(=O)O1)[C@H](OC)/C=C/C=C(\C)C2`, the IC50 (NCI-H524 [1]) was 10 nM, the IC50 (NCI-H524 [2]) was 692 nM and the Ki [3] was 0.061 nM.

Compound `COc1cc2cc(c1Cl)N(C)C(=O)C[C@H](OC(=O)[C@H](C)N(C)C(=O)CCSSC[C@@H](CO)NC(=O)[C@@H]1CSSC[C@H](NC(=O)[C@H](N)Cc3ccccc3)C(=O)N[C@@H](Cc3ccc(O)cc3)C(=O)N[C@H](Cc3c[nH]c4ccccc34)C(=O)N[C@@H](CCCCN)C(=O)N[C@@H]([C@@H](C)O)C(=O)N1)[C@@]1(C)O[C@H]1[C@H](C)[C@@H]1C[C@@](O)(NC(=O)O1)[C@H](OC)/C=C/C=C(\C)C2` has an IC50 (NCI-H524 [1]) of 42 nM, an IC50 (NCI-H524 [2]) of 1390 nM and a Ki [3] of 0.018 nM.

`COc1cc2cc(c1Cl)N(C)C(=O)C[C@H](OC(=O)[C@H](C)N(C)C(=O)CCS)[C@@]1(C)O[C@H]1[C@H](C)[C@@H]1C[C@@](O)(NC(=O)O1)[C@H](OC)/C=C/C=C(\C)C2` gave an IC50 (NCI-H524 [1]) of 11 nM.

Compound `CO[C@H]1C(=O)[C@]2(C)[C@@H](OC)C[C@H]3OC[C@@]3(OC(C)=O)[C@H]2[C@H](OC(=O)c2ccccc2)[C@]2(O)C[C@H](OC(=O)[C@H](O)[C@@H](NC(=O)OC(C)(C)C)c3ccccc3)C(C)=C1C2(C)C` [CABAZITAXEL] has an IC50 (NCI-H524 [1]) of 0.26 nM.

For `COc1cc2cc(c1Cl)N(C)C(=O)C[C@H](OC(=O)[C@H](C)N(C)C(=O)CCSSCCNC(=O)[C@@H](NC(=O)[C@@H]1CSSC[C@H](NC(=O)[C@H](N)Cc3ccccc3)C(=O)N[C@@H](Cc3ccc(O)cc3)C(=O)N[C@H](Cc3c[nH]c4ccccc34)C(=O)N[C@@H](CCCCN)C(=O)N[C@@H]([C@@H](C)O)C(=O)N1)[C@@H](C)O)[C@@]1(C)O[C@H]1[C@H](C)[C@@H]1C[C@@](O)(NC(=O)O1)[C@H](OC)/C=C/C=C(\C)C2`, the IC50 (NCI-H524 [1]) was 44 nM, the IC50 (NCI-H524 [2]) was 528 nM and the Drug uptake [4] was “Active”.

With `COc1cc2cc(c1Cl)N(C)C(=O)C[C@H](OC(=O)[C@H](C)N(C)C(=O)CCSSCCCN[C@H](Cc1ccccc1)C(=O)N[C@H]1CSSC[C@@H](C(=O)N[C@H](C(=O)O)[C@@H](C)O)NC(=O)[C@H]([C@@H](C)O)NC(=O)[C@H](CCCCN)NC(=O)[C@@H](Cc3c[nH]c4ccccc34)NC(=O)[C@H](Cc3ccc(O)cc3)NC1=O)[C@@]1(C)O[C@H]1[C@H](C)[C@@H]1C[C@@](O)(NC(=O)O1)[C@H](OC)/C=C/C=C(\C)C2` the IC50 (NCI-H524 [1]) was 19 nM, the IC50 (NCI-H524 [2]) was 757 nM and the Drug uptake [4] was “Active”.

Compound `CC[C@H](C)[C@@H]([C@@H](CC(=O)N1CCC[C@H]1[C@H](OC)[C@@H](C)C(=O)N[C@H](C)[C@@H](O)c1ccccc1)OC)N(C)C(=O)[C@@H](NC(=O)[C@H](C(C)C)N(C)C(=O)OCCSSCCCN[C@H](Cc1ccccc1)C(=O)N[C@H]1CSSC[C@@H](C(=O)N[C@H](CO)[C@@H](C)O)NC(=O)[C@H]([C@@H](C)O)NC(=O)[C@H](CCCCN)NC(=O)[C@@H](Cc2c[nH]c3ccccc23)NC(=O)[C@H](Cc2ccccc2)NC1=O)C(C)C` has an IC50 (NCI-H524 [1]) of 1470 nM, an IC50 (NCI-H524 [2]) of 560 nM and a Ki [3] of 0.26 nM.

For `CO[C@H]1C(=O)[C@]2(C)[C@@H](OC)C[C@H]3OC[C@@]3(OC(C)=O)[C@H]2[C@H](OC(=O)c2ccccc2)[C@]2(O)C[C@H](OC(=O)[C@H](OC(=O)OCCSSCCCN[C@H](Cc3ccccc3)C(=O)N[C@H]3CSSC[C@@H](C(=O)N[C@H](CO)[C@@H](C)O)NC(=O)[C@H]([C@@H](C)O)NC(=O)[C@H](CCCCN)NC(=O)[C@@H](Cc4c[nH]c5ccccc45)NC(=O)[C@H](Cc4ccccc4)NC3=O)[C@@H](NC(=O)OC(C)(C)C)c3ccccc3)C(C)=C1C2(C)C`, the IC50 (NCI-H524 [1]) was 150 nM, the IC50 (NCI-H524 [2]) was 157 nM and the Ki [3] was 0.77 nM.
